Source: ChEMBL document CHEMBL1156077, “Piperazinyl-glutamate-pyrimidines as potent P2Y12 antagonists for inhibition of platelet aggregation” (Bioorg Med Chem Lett, 2009)

Columns and labels:
[1] = target: T1, P2Y purinoceptor 12 (Homo sapiens, UniProt Q9H244); assay: Binding affinity at human recombinant P2Y12 receptor expressed in CHO cells by radioligand binding assay; type: cell-based
Procedure, shortened: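 Washed membranes from CHO cells transfected with synthetic human P2Y12 gene. Compounds as 7-point threefold dilutions, triplicate, 1 h at room temperature. Nonspecific binding defined with 300 nM 2-MeSADP. Filtered, washed with ice-cold Tris pH 7.4. Single-site fit; IC50 converted to Ki by Cheng–Prusoff, geometric mean of n≥2.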

[2] = target: T1, P2Y purinoceptor 12; assay: Ratio of compound IC50 to thienopyrimidine IC50 for P2Y12 receptor in human platelet rich plasma assessed as inhibition of ADP-induced platelet aggregation by light transmission aggregometry
Procedure, shortened: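 Human platelet-rich plasma was pre-incubated 5 min at 37 °C with compound across seven concentrations (10 down to 0.156). Aggregation was started with ADP (20, final) and followed by light transmission at 626 nm for 15 min at 37 °C. Duplicate concentration-response data were read at the 15-min end-point. IC50 was divided by the IC50 of the thienopyrimidine reference run on the same plate.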

[3] = target: T1, P2Y purinoceptor 12; assay: Ratio of compound IC50 to AZD-6140 IC50 for P2Y12 receptor in human platelet rich plasma assessed as inhibition of ADP-induced platelet aggregation by light transmission aggregometry
Procedure, shortened: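 Human platelet-rich plasma was pre-incubated 5 min at 37 °C with compound across seven concentrations (10 down to 0.156). Aggregation was started with ADP (20, final) and followed by light transmission at 626 nm for 15 min at 37 °C. Duplicate concentration-response data were read at the 15-min end-point. IC50 was divided by the IC50 of AZD-6140 run on the same plate.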

[4] = system: Liver microsomes; assay: Metabolic stability in rat liver microsomes assessed as compound remaining; type: ADME, Microsome
Procedure, shortened: (§1)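 Compounds incubated 30 min with human or rat liver microsomes; percent of parent compound remaining measured.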

[5] = system: Liver microsomes; assay: Metabolic stability in human liver microsomes assessed as compound remaining; type: ADME, Microsome; procedure, shortened: as §1
[6] = target: T2, CYP1A2 (Homo sapiens, UniProt P05177); assay: Inhibition of CYP1A2 at 3 uM after 30 mins; type: ADME
T2 sequence (P05177 whole entry): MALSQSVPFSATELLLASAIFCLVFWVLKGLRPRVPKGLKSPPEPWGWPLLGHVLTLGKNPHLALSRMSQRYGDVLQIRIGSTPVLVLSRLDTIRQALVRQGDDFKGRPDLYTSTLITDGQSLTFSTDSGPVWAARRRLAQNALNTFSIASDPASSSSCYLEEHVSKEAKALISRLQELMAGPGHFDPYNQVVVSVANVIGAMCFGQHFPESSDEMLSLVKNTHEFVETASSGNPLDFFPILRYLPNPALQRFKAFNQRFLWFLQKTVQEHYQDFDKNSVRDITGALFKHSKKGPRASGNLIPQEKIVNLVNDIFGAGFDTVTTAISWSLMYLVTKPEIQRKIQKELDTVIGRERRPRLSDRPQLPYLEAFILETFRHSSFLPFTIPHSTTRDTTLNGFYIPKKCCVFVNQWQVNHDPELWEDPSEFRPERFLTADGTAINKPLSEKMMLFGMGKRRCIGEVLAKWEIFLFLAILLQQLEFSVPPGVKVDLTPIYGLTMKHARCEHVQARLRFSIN
Procedure, shortened: (§2)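 Each CYP isoform assayed separately at a single 3 µM compound concentration in duplicate, with at least one isoform-specific positive control inhibitor. Incubation 30 min at 37 °C; end-point measurement gives percent inhibition.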

[7] = target: CYP2C9 (Homo sapiens, UniProt P11712); assay: Inhibition of CYP2C9 at 3 uM after 30 mins; type: ADME; procedure, shortened: as §2
Sequence of CYP2C9 (P11712 whole entry): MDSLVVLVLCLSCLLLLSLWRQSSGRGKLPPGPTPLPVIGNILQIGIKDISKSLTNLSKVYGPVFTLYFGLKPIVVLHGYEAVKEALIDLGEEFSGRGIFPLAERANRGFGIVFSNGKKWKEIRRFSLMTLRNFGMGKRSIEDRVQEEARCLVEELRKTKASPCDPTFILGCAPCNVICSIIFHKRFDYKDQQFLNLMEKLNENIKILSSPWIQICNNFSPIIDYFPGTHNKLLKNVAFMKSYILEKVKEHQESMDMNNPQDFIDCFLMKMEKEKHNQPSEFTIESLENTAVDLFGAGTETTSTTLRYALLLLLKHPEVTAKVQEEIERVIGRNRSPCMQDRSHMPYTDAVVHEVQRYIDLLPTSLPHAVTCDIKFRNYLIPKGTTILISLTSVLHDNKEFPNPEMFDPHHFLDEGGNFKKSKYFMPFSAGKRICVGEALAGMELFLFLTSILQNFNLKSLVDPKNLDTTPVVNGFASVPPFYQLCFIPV

[8] = target: CYP2D6 (Homo sapiens, UniProt P10635); assay: Inhibition of CYP2D6 at 3 uM after 30 mins; type: ADME; procedure, shortened: as §2
Sequence of CYP2D6 (P10635 whole entry): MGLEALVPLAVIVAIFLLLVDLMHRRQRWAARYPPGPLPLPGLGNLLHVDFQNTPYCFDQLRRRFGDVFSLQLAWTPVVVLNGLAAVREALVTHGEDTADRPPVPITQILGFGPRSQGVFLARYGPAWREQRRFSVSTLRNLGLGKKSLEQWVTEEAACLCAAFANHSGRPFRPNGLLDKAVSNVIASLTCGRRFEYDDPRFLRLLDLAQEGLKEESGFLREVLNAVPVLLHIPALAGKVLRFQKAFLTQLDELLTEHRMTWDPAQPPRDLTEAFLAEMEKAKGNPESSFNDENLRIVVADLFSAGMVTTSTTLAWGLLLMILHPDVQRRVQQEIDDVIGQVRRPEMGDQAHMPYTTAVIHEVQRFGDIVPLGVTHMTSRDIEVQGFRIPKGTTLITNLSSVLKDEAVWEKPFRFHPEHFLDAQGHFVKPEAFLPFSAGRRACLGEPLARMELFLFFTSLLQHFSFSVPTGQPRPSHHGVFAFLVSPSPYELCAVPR

[9] = target: CYP3A4 (Homo sapiens, UniProt P08684); assay: Inhibition of CYP3A4 at 3 uM after 30 mins; type: ADME; procedure, shortened: as §2
Sequence of CYP3A4 (P08684 whole entry): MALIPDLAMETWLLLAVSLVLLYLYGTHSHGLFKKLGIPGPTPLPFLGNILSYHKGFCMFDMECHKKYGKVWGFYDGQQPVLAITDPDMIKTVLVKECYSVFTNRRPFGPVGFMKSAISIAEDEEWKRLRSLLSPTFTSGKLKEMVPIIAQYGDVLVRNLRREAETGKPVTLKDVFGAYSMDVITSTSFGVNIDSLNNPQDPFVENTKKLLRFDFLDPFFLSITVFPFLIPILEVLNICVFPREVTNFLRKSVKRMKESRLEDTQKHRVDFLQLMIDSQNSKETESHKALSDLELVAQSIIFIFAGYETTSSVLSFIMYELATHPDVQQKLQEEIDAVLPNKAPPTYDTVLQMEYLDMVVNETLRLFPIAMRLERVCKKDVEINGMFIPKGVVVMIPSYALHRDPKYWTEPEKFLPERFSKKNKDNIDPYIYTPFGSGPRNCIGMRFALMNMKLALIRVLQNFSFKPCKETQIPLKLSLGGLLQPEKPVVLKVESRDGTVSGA

[10] = target: hERG (KCNH2) (Homo sapiens, UniProt Q12809); assay: Displacement of Cy3B-tagged N-desmethyl dofetilide from human ERG expressed in HEK cells at 10 uM after 120 mins; type: cell-based, HEK293; settings: HEK cells that express human ERG, probe Cy3B-tagged N-desmethyl dofetilide
Sequence of hERG (KCNH2) (Q12809 whole entry): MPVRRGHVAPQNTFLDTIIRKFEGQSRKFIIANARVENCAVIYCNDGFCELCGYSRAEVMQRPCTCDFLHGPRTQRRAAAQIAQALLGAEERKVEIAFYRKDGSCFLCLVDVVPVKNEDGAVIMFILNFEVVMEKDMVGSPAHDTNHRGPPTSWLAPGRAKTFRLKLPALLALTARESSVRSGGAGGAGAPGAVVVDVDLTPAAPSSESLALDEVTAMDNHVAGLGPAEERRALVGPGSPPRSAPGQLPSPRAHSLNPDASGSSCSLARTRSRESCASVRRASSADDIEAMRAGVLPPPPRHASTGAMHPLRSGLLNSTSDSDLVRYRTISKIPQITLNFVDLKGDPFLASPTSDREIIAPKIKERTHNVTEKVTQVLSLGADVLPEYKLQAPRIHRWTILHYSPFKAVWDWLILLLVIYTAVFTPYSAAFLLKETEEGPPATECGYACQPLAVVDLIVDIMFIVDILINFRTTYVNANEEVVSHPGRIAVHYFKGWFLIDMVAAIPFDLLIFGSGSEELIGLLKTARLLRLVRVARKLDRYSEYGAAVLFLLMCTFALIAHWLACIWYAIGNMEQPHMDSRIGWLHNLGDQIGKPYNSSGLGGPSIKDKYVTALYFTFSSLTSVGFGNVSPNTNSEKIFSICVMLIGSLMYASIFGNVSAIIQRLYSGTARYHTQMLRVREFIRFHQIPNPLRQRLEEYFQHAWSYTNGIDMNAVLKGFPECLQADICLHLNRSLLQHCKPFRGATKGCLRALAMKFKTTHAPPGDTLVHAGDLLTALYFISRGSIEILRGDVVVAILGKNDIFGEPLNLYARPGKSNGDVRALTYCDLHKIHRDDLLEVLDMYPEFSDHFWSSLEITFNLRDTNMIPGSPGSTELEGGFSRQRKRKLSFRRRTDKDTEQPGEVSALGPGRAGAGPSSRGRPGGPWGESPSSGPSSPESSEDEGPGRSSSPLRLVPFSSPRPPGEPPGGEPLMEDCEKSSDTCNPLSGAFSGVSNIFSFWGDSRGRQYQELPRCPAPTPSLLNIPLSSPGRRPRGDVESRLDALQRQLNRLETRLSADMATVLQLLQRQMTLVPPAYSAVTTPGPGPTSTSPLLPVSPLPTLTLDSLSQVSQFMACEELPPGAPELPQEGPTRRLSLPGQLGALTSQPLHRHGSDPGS
Procedure, shortened: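 Fluorescence polarization competition assay with HEK-hERG membrane homogenates and Cy3B-tagged N-desmethyl dofetilide tracer. Compound tested at a single 10 µM concentration, 120 min incubation, end-point read for percent inhibition.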

[11] = Effective half life in Sprague-Dawley rat at 2 mg/kg, iv and 5 mg/kg, po; type: ADME, organism-based; settings: in vivo
[12] = Clearance in Sprague-Dawley rat at 2 mg/kg, iv and 5 mg/kg, po; type: ADME, organism-based; settings: in vivo
[13] = Volume of distribution at steady state in Sprague-Dawley rat at 2 mg/kg, iv and 5 mg/kg, po; type: ADME, organism-based; settings: in vivo, read-out: Vdss
[14] = Oral bioavailability in Sprague-Dawley rat at 5 mg/kg; type: ADME, organism-based; settings: in vivo
[15] = Selectivity for human P2Y12 receptor over P2Y13
[16] = Selectivity for human P2Y12 receptor over P2Y1

T1 sequence (Q9H244 whole entry): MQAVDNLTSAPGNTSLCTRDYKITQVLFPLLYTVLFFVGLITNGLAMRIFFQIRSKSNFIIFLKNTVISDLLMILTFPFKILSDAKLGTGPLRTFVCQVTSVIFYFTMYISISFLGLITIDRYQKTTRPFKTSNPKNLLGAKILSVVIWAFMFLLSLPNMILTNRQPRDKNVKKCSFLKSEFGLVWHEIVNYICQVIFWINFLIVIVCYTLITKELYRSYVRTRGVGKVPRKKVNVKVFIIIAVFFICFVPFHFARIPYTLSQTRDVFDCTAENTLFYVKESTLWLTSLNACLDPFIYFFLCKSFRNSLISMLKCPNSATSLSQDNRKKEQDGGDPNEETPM

## CCCCCOC(=O)N1CCN(C(=O)[C@H](CCC(=O)O)NC(=O)c2nc(-c3ccccc3)cc(N3CCC(COC)CC3)n2)CC1
[1]
  Ki: 12 nM
[2]
  Ratio IC50: 1.4
[3]
  Ratio IC50: 9.5
[4]
  Stability: > 80%
[5]
  Stability: > 80%
[6]
  inhibition at 0.5 h, 3 µM: < 25%
[7]
  inhibition at 0.5 h, 3 µM: < 25%
[8]
  inhibition at 0.5 h, 3 µM: < 25%
[9]
  inhibition at 0.5 h, 3 µM: < 25%
[10]
  inhibition at 2 h, 10 µM: < 25%
[11]
  half-life: 18 min
[12]
  clearance: 6 mL/min/kg
[13]
  Vd: 0.15 L/kg
[14]
  bioavailability: 6%
[15]
  fold change (FC): > 340
[16]
  fold change (FC): > 340

## CCCCCOC(=O)N1CCN(C(=O)[C@H](CCC(=O)O)NC(=O)c2cc(N3CCC(CN4CCCC4)CC3)nc(-c3ccccc3)n2)CC1
[1]
  Ki: 0.4 nM
[2]
  Ratio IC50: 0.1
[3]
  Ratio IC50: 0.7
[4]
  Stability: > 80%
[5]
  Stability: > 80%
[6]
  inhibition at 0.5 h, 3 µM: < 25%
[7]
  inhibition at 0.5 h, 3 µM: < 25%
[8]
  inhibition at 0.5 h, 3 µM: < 25%
[9]
  inhibition at 0.5 h, 3 µM: < 25%
[10]
  inhibition at 2 h, 10 µM: < 25%
[11]
  half-life: 18 min
[12]
  clearance: 98 mL/min/kg
[13]
  Vd: 7.7 L/kg
[14]
  bioavailability: 1%
[15]
  fold change (FC): > 340
[16]
  fold change (FC): > 340

## CCCCOC(=O)N1CCN(C(=O)[C@H](CCC(=O)O)NC(=O)c2cc(N3CCC(C(=O)NCC)CC3)nc(-c3ccccc3)n2)CC1
[1]
  Ki: 0.38 nM
[2]
  Ratio IC50: 0.1
[3]
  Ratio IC50: 0.6
[4]
  Stability: > 80%
[5]
  Stability: > 80%
[6]
  inhibition at 0.5 h, 3 µM: < 25%
[7]
  inhibition at 0.5 h, 3 µM: < 25%
[8]
  inhibition at 0.5 h, 3 µM: < 25%
[9]
  inhibition at 0.5 h, 3 µM: < 25%
[10]
  inhibition at 2 h, 10 µM: < 25%
[11]
  half-life: 6 min
[12]
  clearance: 16 mL/min/kg
[13]
  Vd: 0.3 L/kg
[14]
  bioavailability: 7%
[15]
  fold change (FC): > 340
[16]
  fold change (FC): > 340

## CCCCCOC(=O)N1CCN(C(=O)[C@H](CCC(=O)O)NC(=O)c2cc(N3CCC(CNC)CC3)nc(-c3ccccc3)n2)CC1
[1]
  Ki: 1.2 nM
[2]
  Ratio IC50: 0.1
[3]
  Ratio IC50: 0.7
[4]
  Stability: > 80%
[5]
  Stability: > 80%
[6]
  inhibition at 0.5 h, 3 µM: < 25%
[7]
  inhibition at 0.5 h, 3 µM: < 25%
[8]
  inhibition at 0.5 h, 3 µM: < 25%
[9]
  inhibition at 0.5 h, 3 µM: < 25%
[10]
  inhibition at 2 h, 10 µM: < 25%
[11]
  half-life: 42 min
[12]
  clearance: 31 mL/min/kg
[13]
  Vd: 2 L/kg
[14]
  bioavailability: 2%
[15]
  fold change (FC): > 340
[16]
  fold change (FC): > 340

## CCCCCOC(=O)N1CCN(C(=O)[C@H](CCC(=O)O)NC(=O)c2cc(N3CCC(C(=O)N4CCCC4)CC3)nc(-c3ccccc3)n2)CC1
[1]
  Ki: 0.46 nM
[2]
  Ratio IC50: 0.06
[3]
  Ratio IC50: 0.4
[4]
  Stability: > 80%
[5]
  Stability: > 80%
[6]
  inhibition at 0.5 h, 3 µM: < 25%
[7]
  inhibition at 0.5 h, 3 µM: < 25%
[8]
  inhibition at 0.5 h, 3 µM: < 25%
[9]
  inhibition at 0.5 h, 3 µM: < 25%
[10]
  inhibition at 2 h, 10 µM: < 25%
[11]
  half-life: 48 min
[12]
  clearance: 2 mL/min/kg
[13]
  Vd: 0.2 L/kg
[14]
  bioavailability: 13%
[15]
  fold change (FC): > 340
[16]
  fold change (FC): > 340

## CCCCCOC(=O)N1CCN(C(=O)[C@H](CCC(=O)O)NC(=O)c2cc(N3CCC(CN)CC3)nc(-c3ccccc3)n2)CC1
[1]
  Ki: 3 nM
[2]
  Ratio IC50: 0.1
[3]
  Ratio IC50: 0.6
[4]
  Stability: > 80%
[5]
  Stability: > 80%
[6]
  inhibition at 0.5 h, 3 µM: < 25%
[7]
  inhibition at 0.5 h, 3 µM: < 25%
[8]
  inhibition at 0.5 h, 3 µM: < 25%
[9]
  inhibition at 0.5 h, 3 µM: < 25%
[10]
  inhibition at 2 h, 10 µM: < 25%
[11]
  half-life: 102 min
[12]
  clearance: 33 mL/min/kg
[13]
  Vd: 4.9 L/kg
[14]
  bioavailability: 1%
[15]
  fold change (FC): > 340
[16]
  fold change (FC): > 340

## CCCCCOC(=O)N1CCN(C(=O)[C@H](CCC(=O)O)NC(=O)c2cc(N3CCC(C(=O)N(CC)CC)CC3)nc(-c3ccccc3)n2)CC1
[1]
  Ki: 1.5 nM
[2]
  Ratio IC50: 0.1
[3]
  Ratio IC50: 0.6
[4]
  Stability: > 80%
[5]
  Stability: > 80%
[6]
  inhibition at 0.5 h, 3 µM: < 25%
[7]
  inhibition at 0.5 h, 3 µM: < 25%
[8]
  inhibition at 0.5 h, 3 µM: < 25%
[9]
  inhibition at 0.5 h, 3 µM: < 25%
[10]
  inhibition at 2 h, 10 µM: < 25%
[11]
  half-life: 24 min
[12]
  clearance: 6 mL/min/kg
[13]
  Vd: 0.21 L/kg
[14]
  bioavailability: 38%
[15]
  fold change (FC): > 340
[16]
  fold change (FC): > 340

## CCCCCOC(=O)N1CCN(C(=O)[C@H](CCC(=O)O)NC(=O)c2cc(N3CCC(COC)CC3)nc(-c3ccccc3)n2)CC1
[1]
  Ki: 8.4 nM
[2]
  Ratio IC50: 0.4
[3]
  Ratio IC50: 2.8
[4]
  Stability: > 80%
[5]
  Stability: > 80%
[6]
  inhibition at 0.5 h, 3 µM: < 25%
[7]
  inhibition at 0.5 h, 3 µM: < 25%
[8]
  inhibition at 0.5 h, 3 µM: < 25%
[9]
  inhibition at 0.5 h, 3 µM: < 25%
[10]
  inhibition at 2 h, 10 µM: < 25%
[11]
  half-life: 54 min
[12]
  clearance: 14 mL/min/kg
[13]
  Vd: 1.1 L/kg
[14]
  bioavailability: 61%
[15]
  fold change (FC): > 340
[16]
  fold change (FC): > 340

## CCCCCOC(=O)N1CCN(C(=O)[C@H](CCC(=O)O)NC(=O)c2nc(-c3ccccc3)cc(N3CCC(CN)CC3)n2)CC1
[1]
  Ki: 9.4 nM
[2]
  Ratio IC50: 0.2
[3]
  Ratio IC50: 1.2
[4]
  Stability: > 80%
[5]
  Stability: > 80%
[6]
  inhibition at 0.5 h, 3 µM: < 25%
[7]
  inhibition at 0.5 h, 3 µM: < 25%
[8]
  inhibition at 0.5 h, 3 µM: < 25%
[9]
  inhibition at 0.5 h, 3 µM: < 25%
[10]
  inhibition at 2 h, 10 µM: < 25%
[11]
  half-life: 12 min
[12]
  clearance: 16 mL/min/kg
[13]
  Vd: 0.28 L/kg
[14]
  bioavailability: 1%
[15]
  fold change (FC): > 340
[16]
  fold change (FC): > 340
